Compound activity as filed in PubChem BioAssay.
PLCb3 inh = human PLC-beta3 inhibitors, primary screen, biochemical, fluorescence; AID 720704, 2013; 370,000 tested, 0.18% active; inhibition, % at 12.2 µM; 1-phosphatidylinositol 4,5-bisphosphate phosphodiesterase beta-3 (Homo sapiens), Q01970; Purified PLC-beta3, fluorogenic substrate; in the data active = inhibition above about 11%;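 note: 0% = median of compound wells on plate and 100% = full blocker control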
ADAM17 inh = ADAM17 inhibitors, primary screen, biochemical, QFRET. AID 720648, 2013. 370,000 tested, 0.83% active. Disintegrin and metalloproteinase domain-containing protein 17 (Homo sapiens), P78536. recombinant ADAM17, EDANS/DABCYL FRET peptide cleavage. inhibition, % at 6.95 µM;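 active = inhibition above the mean of compounds lying between control limits plus 3 SD, set per campaign, cut at about 8.5% in these data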;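 note: 0% = DMSO-only wells as the low control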
PLC-gamma1 inh = PLC-gamma1 enzyme inhibitors, primary screen, biochemical, fluorescence, purified enzyme | 1-phosphatidylinositol 4,5-bisphosphate phosphodiesterase gamma-1 (Homo sapiens), P19174 | AID 720700, 2013 | fluorogenic substrate | 370,000 tested, 0.84% active | inhibition, % at 12.2 µM
TbMetRS inhib = T. brucei MetRS inhibitors, primary screen, biochemical, luminescence; inhibition, % at 11.9 µM; purified T. brucei MetRS, ATP depletion, Kinase-Glo luminescence; AID 624268, 2012; 360,000 tested, 0.4% active;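 active = inhibition above a per-plate cutoff of the control wells' mean inhibition plus 3 SD, cut at about 5.5% in these data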;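 note: 0% = DMSO wells median and 100% = median of wells with control inhibitor compound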
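Test system – parasite MetRS enzyme · Reagent – substrates ATP, L-methionine and bulk Escherichia coli tRNA · Doses – 11.9 µM compound single dose, 0.9% DMSO · Times – 15 min enzyme-compound preincubation, 2 h reaction, 10 min detection, 25 °C · Signal – Kinase-Glo luminescence, ATP depletion format · Controls – DMSO-only wells as low control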
ADAM10 inh = human ADAM10 inhibitors, primary screen, biochemical, QFRET, HTS; Disintegrin and metalloproteinase domain-containing protein 10 (Homo sapiens), O14672; recombinant ADAM10, EDANS/DABCYL FRET peptide cleavage, 3 h; inhibition, % at 7 µM; 370,000 tested, 0.62% active; AID 720582, 2013;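 active = inhibition above a per-campaign cutoff equal to the mean of compounds falling between control-based bounds plus 3 SD, cut at about 20% in these data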;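 note: 0% = DMSO wells while the 100% control is not disclosed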
Target sequence (O14672 214-748 limits assumed): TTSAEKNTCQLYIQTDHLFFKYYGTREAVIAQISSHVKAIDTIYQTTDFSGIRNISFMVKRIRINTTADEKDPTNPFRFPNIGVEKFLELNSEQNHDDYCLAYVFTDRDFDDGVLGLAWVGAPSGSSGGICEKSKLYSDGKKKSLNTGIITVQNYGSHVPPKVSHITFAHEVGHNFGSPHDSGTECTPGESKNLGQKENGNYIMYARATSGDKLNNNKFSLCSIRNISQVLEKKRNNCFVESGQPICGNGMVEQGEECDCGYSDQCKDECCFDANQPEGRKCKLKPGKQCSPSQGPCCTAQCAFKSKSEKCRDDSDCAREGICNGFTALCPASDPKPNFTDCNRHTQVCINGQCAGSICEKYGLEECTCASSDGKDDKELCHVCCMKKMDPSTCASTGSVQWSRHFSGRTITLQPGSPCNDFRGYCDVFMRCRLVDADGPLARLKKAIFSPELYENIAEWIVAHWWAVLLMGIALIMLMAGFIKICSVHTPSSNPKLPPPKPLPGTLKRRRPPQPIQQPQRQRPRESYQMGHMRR
PLCg1 ctr = PLC-gamma1 enzyme inhibitors, counter-screen for PLC-beta3 inhibitor project, biochemical, fluorescence | 3,300 tested, 3.1% active | purified PLC-gamma1, fluorogenic substrate | shares compounds with PLC-gamma1 inh | inhibition, % at 12.3 µM | AID 743258, 2014
PLCb3 confirm = PLC-beta3 inhibitor confirmation, biochemical, fluorescence, purified enzyme. 3,300 tested, 1% active. fluorogenic substrate fluorescence. inhibition, % at 12.3 µM. shares compounds with PLC-gamma1 inh. AID 743261, 2014; in the data active = inhibition above about 11%
Starred values were filed as active, the others as inactive; . = no result given. Sampled rows, rich in hits. Any-hit rate of the full collection: about 2.3%. Cut-off read from the data, not from the text of the source, unless noted: active = inhibition above about 9.5%; inactive = the rest.

SMILES | PLCb3 inh | ADAM17 inh | PLC-gamma1 inh | TbMetRS inhib | ADAM10 inh | PLCg1 ctr | PLCb3 confirm
Cc1ccc(C(=O)Nc2ccccc2C(=O)N2CCCCCC2)cc1 | 8 | -1 | 10* | 0 | -1 | -8 | -6
CS(=O)(=O)c1cc(N2CCOCC2)ccc1CNC[C@H]1O[C@@H](n2cnc3c(=O)[nH]c(N)nc32)[C@H](O)[C@@H]1O | -24 | -12 | -17 | -1 | -38 | . | .
CCCS(=O)(=O)NC(=O)C1(C)CCCN(C(=O)c2cccc(Cl)c2)C1 (stereo unspecified) | -1 | -5 | 0 | 0 | -16 | . | .
Cc1ccc(CN2CC(C(=O)N(CC(C)C)c3c(N)n(Cc4ccccc4)c(=O)[nH]c3=O)CC2=O)cc1 (stereo unspecified) | -7 | -3 | 10* | 0 | -12 | -4 | 0
COc1cc(OC)nc(Nc2nc(C(N)CCc3ccccc3)cs2)n1 (stereo unspecified) | 3 | 2 | 11* | 0 | 3 | -9 | -3
C=CCOC(=O)C1=C(C)N=c2sc(=C3C(=O)N(CC(=O)O)c4ccccc43)c(=O)n2C1c1ccc(OC)cc1 (stereo unspecified) | -2 | -4 | -1 | . | -7 | . | .
CC[C@H]1C=C[C@@H](C(=O)NS(=O)(=O)c2ccc(C)cc2)N(C(C)=O)C1 | -15 | -5 | 41* | . | -24 | 38* | -15
COc1ccc(-c2noc(CNC(=O)c3ccc4c(c3)OCO4)n2)cc1 | -8 | 2 | 2 | -1 | -3 | . | .
Cc1ccc(C(=O)NCc2ccco2)c(C)c1 | -7 | -7 | 1 | 0 | -2 | . | .
COC(=O)[C@]1(CNC(C)=O)CC(=O)N(Cc2ccc(Cl)cc2)[C@@H]1c1ccc(OC)cc1 | 1 | 6 | 11* | . | 4 | -9 | -4
Nc1nc(=O)n([C@@H]2CS[C@H](CO)O2)cc1F | 14* | 0 | 14* | . | 7 | -1 | -1
CS(=O)(=O)n1nc(OC(=O)c2cccs2)cc1N | 10 | 6 | 12* | 0 | -1 | -5 | 2
Cc1cc(C(=O)OCC(=O)c2cccc([N+](=O)[O-])c2)c2ccccc2n1 | 14* | 3 | 9 | 0 | 4 | -6 | -2
O=C(Nc1ccccc1)c1ccc(S(=O)(=O)NCc2ccco2)cc1 | 7 | 5 | 13* | 0 | 10 | 8 | 1
COc1ccc(NC(=O)Nc2ccc3c(c2)C(=O)N([C@H](C)CO)C[C@H](C)[C@@H](CN(C)S(=O)(=O)c2ccc(F)cc2)O3)cc1 | 4 | 6 | 3 | 0 | 4 | . | .
O=C(Cc1cccs1)NC1CCCCN(Cc2ccc(Cl)cc2)C1=O (stereo unspecified) | -2 | -4 | -1 | . | 0 | . | .
COc1ccc(NC(=S)N(Cc2ccc(C(=O)O)cc2)Cc2ccc(OC)c(OC)c2)cc1 | -1 | 2 | 2 | 0 | -9 | . | .
COc1ccc(-c2cc(C(=O)Nc3ccc(C)c(C)c3)no2)cc1 | -3 | 2 | 12* | -1 | 9 | -171 | -169
CCCCN(C(=O)C1CCN(C(=O)c2ccccc2C)CC1)c1c(N)n(CC(C)C)c(=O)[nH]c1=O | -2 | 2 | 4 | 0 | -5 | . | .
Cc1csc(=O)n1CC(=O)OCC(=O)c1ccc(Br)cc1 | -1 | -2 | -1 | 0 | -10 | . | .
COC(=O)C1CCC(CNC(=O)C(Cc2ccc3c(c2)OCO3)NC(C)=O)CC1 (stereo unspecified) | 1 | 4 | 1 | . | -4 | . | .
COc1nc(OC)nc(N2CCC(C(=O)NCc3cccc(OC)c3OC)CC2)n1 | 3 | 0 | 3 | . | 0 | . | .
Cc1ccc(C)c(C2=NNC(=NCc3ccccc3)SC2)c1 | -13 | -7 | 1 | 0 | 2 | . | .
C/C=C/C(=O)Nc1cccc(C2=NOC3(C2)C[C@@H](C(N)=O)N(C(=O)c2cc([N+](=O)[O-])cc([N+](=O)[O-])c2C)C3)c1 (stereo partly specified) | 4 | -4 | 11* | 0 | 9 | -7 | -3
O=C(NCc1ccc2c(c1)OCO2)c1ccc(Cl)c(S(=O)(=O)NCc2ccccc2)c1 | -8 | 0 | -11 | 1 | 1 | . | .
SMILES | PLCb3 inh | ADAM17 inh | PLC-gamma1 inh | TbMetRS inhib | ADAM10 inh | PLCg1 ctr | PLCb3 confirm
O=C(NCc1ccccc1)c1n[nH]nc1-c1ccccc1O | -7 | -5 | 17* | -1 | 9 | 16* | -6
CC(C)C(NC(=O)c1ccccc1)C(=O)OCC(=O)N1CCN(c2ccccc2)CC1 (stereo unspecified) | -6 | 6 | 11* | 0 | 2 | -1 | 0
CCC/C(O)=C1\C(=O)CCCC1=NCCc1c(C)[nH]c2ccc(OC)cc12 | 2 | -4 | 0 | 0 | 2 | . | .
COc1ccc(S(=O)(=O)N2C(=O)/C(=C3\SC(N)=NC3=O)c3ccccc32)cc1 | -4 | -2 | 0 | 0 | 6 | . | .
COc1cccc(CNc2ccccc2O)c1OCc1ccccc1F | -8 | 0 | -6 | -1 | 3 | . | .
O=C(COc1ccccc1Cl)N1CCCC1 | 1 | -2 | 1 | -1 | 3 | . | .
C[C@H]1CN([C@@H](C)CO)C(=O)c2cc(Br)cnc2O[C@H]1CN(C)C(=O)c1cccnc1 | 1 | -2 | 1 | 0 | -8 | . | .
NC(=O)COC(=O)CC(c1ccccc1)c1ccccc1 | 1 | -2 | 2 | 0 | 1 | . | .
O=C(O)/C=C/C(=O)NCc1ccccc1 | 6 | 7 | 10* | -1 | 1 | -6 | -3
Cc1ccccc1CN1CCN(C(=O)CC(C)C)CC1 | -3 | -3 | -2 | 0 | 0 | . | .
C=CC[C@@H](CC(=O)N(CCO)Cc1ccccc1)C(=O)N[C@@H](C)COC(=O)[C@@H](CC=C)CC(=O)OC(C)(C)C | 8 | 1 | 11* | 0 | 4 | 3 | 3
FC(F)(F)c1nc(Oc2ccccc2)c2ccccc2n1 | 2 | 3 | 10* | -1 | 8 | 1 | 1
COC(=O)c1sccc1S(=O)(=O)Nc1ccc(N2CCCCC2)cc1 | -3 | -3 | 9.6* | -1 | 19 | -5 | -3
C/C(CC(=O)NC1CCCC1)=N\NC(=O)c1ccc([N+](=O)[O-])c(Cl)c1 | 8 | 5 | 14* | 0 | 1 | -6 | -3
